Assay outcomes (PubChem BioAssay)
ASAP1 inh = ASAP1 ArfGAP inhibition; ASAP1-stimulated ARF1 GTP hydrolysis, GDP FP detection; inhibition, % at 16.5 µM; Q9ULH1; AID 624377; hit rate 0.19% among 360,000; in the data active means inhibition above about 25%
pPAFAH inh = inhibitors of human plasma PAF acetylhydrolase (pPAFAH). Q13093. recombinant pPAFAH, FP-rhodamine probe fluorescence polarization. inhibition, % at 3.39 µM. hit rate 1.5% among 330,000;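 active means inhibition above the mean inhibition across the screen plus 3 SD, cut at about 25% in these data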;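 further: inhibitors block binding of the rhodamine activity-based probe so polarization drops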
Target sequence (Q13093 whole entry, looked up): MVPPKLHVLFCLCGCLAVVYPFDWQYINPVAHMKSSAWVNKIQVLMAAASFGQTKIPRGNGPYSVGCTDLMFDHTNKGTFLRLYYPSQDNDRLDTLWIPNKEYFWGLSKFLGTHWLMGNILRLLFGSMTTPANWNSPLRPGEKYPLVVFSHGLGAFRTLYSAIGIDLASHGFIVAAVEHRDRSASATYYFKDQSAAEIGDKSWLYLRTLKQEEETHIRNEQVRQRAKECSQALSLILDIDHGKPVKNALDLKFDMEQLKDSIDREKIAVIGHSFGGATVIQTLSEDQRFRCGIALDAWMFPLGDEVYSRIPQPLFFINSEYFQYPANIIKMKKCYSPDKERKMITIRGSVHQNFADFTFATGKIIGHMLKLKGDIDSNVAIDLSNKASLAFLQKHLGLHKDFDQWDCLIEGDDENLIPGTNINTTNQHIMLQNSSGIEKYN
ARFGAP1 inhibitor = inhibits rat ARF GTPase activating protein 1; hit rate 0.26% among 360,000; Arfgap1-stimulated ARF1 GTP hydrolysis, GDP FP detection; Q62848; AID 651572; inhibition, % at 16.5 µM;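 active means inhibition above a per-plate limit, mean inhibition of low control wells plus 3 SD, cut at about 25% in these data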
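Assay system: purified rat His6-Arfgap1 residues 1-136 (GAP domain); Reagent: human Δ17 ARF1 bound to GTP; Dosing: 16.5 µM single point, 1.26% DMSO; Times: GTP hydrolysis reaction 2 h at 25 °C; Signal: FP, GDP Alexa 633 tracer displaced from anti-GDP antibody, 620/688 nm; Measure: % inhibition from polarization.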
PAFAH1B2 inh = inhibitors of human PAFAH1B2. inhibition, % at 3.39 µM. recombinant PAFAH1B2, FP-rhodamine activity probe, fluorescence polarization. hit rate 1.2% among 340,000. P68402;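 active means inhibition above the mean of all tested compounds plus 3 SD, cut at about 24% in these data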
PAFAH1B3 FP inh = inhibitors of human PAFAH1B3; Q15102; recombinant PAFAH1B3, FP-rhodamine probe, fluorescence polarization; inhibition, % at 3.39 µM; AID 492972; hit rate 0.28% among 340,000;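 active means inhibition above the screen-wide average of all tested compounds plus 3 SD, cut at about 25% in these data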
Target sequence (Q15102 whole entry, looked up): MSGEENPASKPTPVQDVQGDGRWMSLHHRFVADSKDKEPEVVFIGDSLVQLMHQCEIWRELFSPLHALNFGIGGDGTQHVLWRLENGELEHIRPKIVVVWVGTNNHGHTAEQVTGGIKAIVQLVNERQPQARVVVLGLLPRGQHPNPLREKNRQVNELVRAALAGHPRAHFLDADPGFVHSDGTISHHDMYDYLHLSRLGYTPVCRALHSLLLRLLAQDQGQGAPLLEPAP
PAFAH2 FP inh = inhibitors of human PAFAH2. AID 492956. inhibition, % at 3.39 µM. recombinant PAFAH2, FP-rhodamine activity probe, fluorescence polarization. Q99487. hit rate 0.99% among 340,000;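 active means inhibition above the mean over all tested compounds plus 3 SD, cut at about 30% in these data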;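 further: inhibitors block probe labeling of enzyme so polarization drops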
PAFAH2 confirm = confirmation of human PAFAH2 inhibitors | shares compounds with PAFAH2 FP inh | recombinant PAFAH2, FP-rhodamine activity probe, fluorescence polarization | inhibition, % at 3.39 µM | hit rate 65% among 2,300 | AID 493030;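 active means mean inhibition over three repeats above a set limit taken from the earlier primary screen, cut at about 30% in these data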;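 further: inhibitor blocks binding of rhodamine activity probe so polarization falls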
Numbers stand for hits. The list is not random: actives were taken first. Their share in the collection is about 2.7%.

`CC(C)NC(=O)COC(=O)/C=C/c1ccco1` gave ASAP1 inh inactive, pPAFAH inh inactive, ARFGAP1 inhibitor inactive, PAFAH1B2 inh inactive, PAFAH1B3 FP inh inactive and PAFAH2 FP inh inactive.
For CC1C=CCC2C(=O)N(c3ccc(Cl)cc3O)C(=O)C12 (stereo not drawn) the results were ASAP1 inh inactive, pPAFAH inh inactive, ARFGAP1 inhibitor inactive, PAFAH1B2 inh inactive, PAFAH1B3 FP inh inactive, PAFAH2 FP inh 35 and PAFAH2 confirm inactive.
`Cc1cccc(NC(=O)CSc2nnc(-c3ccc(S(=O)(=O)N4CCCC4)cc3)o2)c1` gave pPAFAH inh inactive, PAFAH1B2 inh inactive, PAFAH1B3 FP inh inactive and PAFAH2 FP inh inactive.
`CCOc1ccc(-c2nc3ccccc3c(=O)o2)cc1` gave ASAP1 inh inactive, pPAFAH inh inactive, ARFGAP1 inhibitor inactive, PAFAH1B2 inh inactive, PAFAH1B3 FP inh inactive, PAFAH2 FP inh 54 and PAFAH2 confirm 60.
`COc1ccc(O)c(/C=C(\C#N)C(=O)Nc2cccnc2)c1` gave ASAP1 inh inactive, pPAFAH inh inactive, ARFGAP1 inhibitor inactive, PAFAH1B2 inh inactive, PAFAH1B3 FP inh inactive and PAFAH2 FP inh inactive.
O=C(O)CN=C(NS(=O)(=O)c1ccc(Cl)cc1)c1ccccc1 was read as ASAP1 inh inactive, pPAFAH inh inactive, ARFGAP1 inhibitor inactive, PAFAH1B2 inh inactive, PAFAH1B3 FP inh inactive, PAFAH2 FP inh 35 and PAFAH2 confirm inactive.
COc1ccc(C(=O)COC(=O)/C=C/c2ccc(S(=O)(=O)Nc3cccc(S(N)(=O)=O)c3)cc2)cc1 was read as ASAP1 inh inactive, pPAFAH inh inactive, ARFGAP1 inhibitor inactive, PAFAH1B2 inh inactive, PAFAH1B3 FP inh inactive, PAFAH2 FP inh 32 and PAFAH2 confirm inactive.
Screening O=C(NN=C1CCCC1)c1ccc(O)cc1O returned ASAP1 inh inactive, pPAFAH inh inactive, ARFGAP1 inhibitor inactive, PAFAH1B2 inh inactive, PAFAH1B3 FP inh inactive and PAFAH2 FP inh inactive.
`O=C(OCc1nnc(-c2ccccc2)o1)c1ccc2c(c1)OCO2` gave ASAP1 inh inactive, pPAFAH inh inactive, ARFGAP1 inhibitor inactive, PAFAH1B2 inh inactive, PAFAH1B3 FP inh inactive, PAFAH2 FP inh 58 and PAFAH2 confirm 60.
For Cc1ccc(NC(=O)COC(=O)/C=C/c2c(C)nn(-c3ccc(F)cc3)c2Cl)cc1F the results were ASAP1 inh inactive, pPAFAH inh inactive, ARFGAP1 inhibitor inactive, PAFAH1B2 inh inactive, PAFAH1B3 FP inh inactive, PAFAH2 FP inh 72 and PAFAH2 confirm 57.
`COc1ccc(N(C)C(=O)c2cc3c(s2)-c2ccccc2S(=O)(=O)C3)cc1` gave ASAP1 inh inactive, pPAFAH inh inactive, ARFGAP1 inhibitor inactive, PAFAH1B2 inh inactive, PAFAH1B3 FP inh inactive and PAFAH2 FP inh inactive.
Cc1ccccc1/C=C1\SC(=S)N(/N=C/c2cc([N+](=O)[O-])ccc2O)C1=O was read as ASAP1 inh inactive, pPAFAH inh inactive, ARFGAP1 inhibitor inactive, PAFAH1B2 inh inactive, PAFAH1B3 FP inh inactive, PAFAH2 FP inh 32 and PAFAH2 confirm inactive.
Screening O=c1c(C(c2c(O)nc3n(c2=O)CCS3)c2cccc3ccccc23)c(O)nc2n1CCS2 returned ASAP1 inh inactive, pPAFAH inh inactive, ARFGAP1 inhibitor inactive, PAFAH1B2 inh inactive, PAFAH1B3 FP inh inactive, PAFAH2 FP inh 37 and PAFAH2 confirm inactive.
`Cc1cc(C(=O)OCC(=O)NCc2ccccc2Cl)c(C)o1` gave ASAP1 inh inactive, pPAFAH inh inactive, ARFGAP1 inhibitor inactive, PAFAH1B2 inh inactive, PAFAH1B3 FP inh inactive, PAFAH2 FP inh 50.8 and PAFAH2 confirm 50.2.
Screening CC(=O)N1CC(=O)N(c2ccccc2)C1=O returned ASAP1 inh inactive, pPAFAH inh inactive, ARFGAP1 inhibitor inactive, PAFAH1B2 inh inactive, PAFAH1B3 FP inh inactive and PAFAH2 FP inh inactive.
For Oc1oc(-c2ccccc2)nc1C=NCc1ccccc1 the results were ASAP1 inh inactive, pPAFAH inh inactive, ARFGAP1 inhibitor inactive, PAFAH1B2 inh inactive, PAFAH1B3 FP inh inactive, PAFAH2 FP inh 45.1 and PAFAH2 confirm 37.3.
`CN(Cc1ccccc1)C(=O)c1cccc(NC(=O)Cc2ccc(NC(=O)C3CCCN(S(=O)(=O)c4cccc([N+](=O)[O-])c4)C3)cc2)c1` (stereo not drawn) gave ASAP1 inh inactive and ARFGAP1 inhibitor inactive.
For COc1ccc(C(=O)OCC(=O)NC(Cc2ccccc2)C(C)=O)cc1S(=O)(=O)N1CCCC1 (stereo not drawn) the results were ASAP1 inh inactive, ARFGAP1 inhibitor inactive, PAFAH1B2 inh inactive, PAFAH1B3 FP inh inactive, PAFAH2 FP inh 35 and PAFAH2 confirm 32.
For O=C(NCc1ccco1)Nc1c(Cl)cc(Cl)cc1Cl the results were ASAP1 inh inactive and ARFGAP1 inhibitor inactive.
O=C(/C=C(\Nc1cccc(F)c1)c1ccccc1)c1ccccc1 was read as ASAP1 inh inactive and ARFGAP1 inhibitor inactive.
`CC1CCCC(NC(=O)COC(=O)c2cccs2)C1C` (stereo not drawn) gave ASAP1 inh inactive, pPAFAH inh inactive, ARFGAP1 inhibitor inactive, PAFAH1B2 inh inactive, PAFAH1B3 FP inh inactive, PAFAH2 FP inh 81.5 and PAFAH2 confirm 85.1.
`Cc1c(NS(=O)(=O)c2cccc(C(=O)OCC(=O)c3ccc(Cl)cc3)c2)c(=O)n(-c2ccccc2)n1C` gave ASAP1 inh inactive, ARFGAP1 inhibitor inactive, PAFAH1B2 inh inactive, PAFAH1B3 FP inh inactive, PAFAH2 FP inh 30 and PAFAH2 confirm inactive.
Screening COc1ccc(CNc2oc(-c3cccc4ccccc34)nc2C#N)cc1 returned ASAP1 inh inactive, pPAFAH inh inactive, ARFGAP1 inhibitor inactive, PAFAH1B2 inh inactive, PAFAH1B3 FP inh inactive and PAFAH2 FP inh inactive.
For CCN(c1cccc(C)c1)C1C(=O)c2ccccc2N1C(C)=O (stereo not drawn) the results were ASAP1 inh inactive, pPAFAH inh inactive, ARFGAP1 inhibitor inactive, PAFAH1B2 inh inactive, PAFAH1B3 FP inh inactive, PAFAH2 FP inh 38 and PAFAH2 confirm inactive.
`COc1ccc(OC)c(/C=C/C(=O)OCC(=O)NCc2cccs2)c1` gave ASAP1 inh inactive, pPAFAH inh inactive, ARFGAP1 inhibitor inactive, PAFAH1B2 inh inactive, PAFAH1B3 FP inh inactive, PAFAH2 FP inh 46 and PAFAH2 confirm 50.
`Cc1ccc(CNC(=O)/C=C/c2ccc(S(=O)(=O)NCc3ccco3)cc2)cc1` gave ASAP1 inh inactive, pPAFAH inh inactive, ARFGAP1 inhibitor inactive, PAFAH1B2 inh inactive, PAFAH1B3 FP inh inactive and PAFAH2 FP inh inactive.
Screening O=C(Nc1cccc([N+](=O)[O-])c1)OCc1ccc2c(c1)OCO2 returned ASAP1 inh inactive and ARFGAP1 inhibitor inactive.
For COc1ccc(NC(=O)c2sc(=O)n(Cc3ccccc3C#N)c2C)cc1OC the results were ASAP1 inh inactive and ARFGAP1 inhibitor inactive.
For CCOc1ccc(C(=O)NCC(=O)OCc2nnc(-c3ccccc3)o2)cc1OCC the results were ASAP1 inh inactive, pPAFAH inh inactive, ARFGAP1 inhibitor inactive, PAFAH1B2 inh inactive, PAFAH1B3 FP inh inactive, PAFAH2 FP inh 59.5 and PAFAH2 confirm 53.4.
`COc1cc(N)c(Cl)cc1C(=O)OCC(=O)NCC1CCCCC1` gave ASAP1 inh inactive, pPAFAH inh inactive, ARFGAP1 inhibitor inactive, PAFAH1B2 inh inactive, PAFAH1B3 FP inh inactive, PAFAH2 FP inh 60 and PAFAH2 confirm 52.
